The values below come from ChEMBL document CHEMBL1641515, “Inhibition of secreted phospholipases A₂ by 2-oxoamides based on α-amino acids: Synthesis, in vitro evaluation and molecular docking calculations” (Bioorg Med Chem, 2011).

Test [1] concerns the target T1, Group 10 secretory phospholipase A2 (Homo sapiens) (UniProt O15496).
T1 sequence (whole entry): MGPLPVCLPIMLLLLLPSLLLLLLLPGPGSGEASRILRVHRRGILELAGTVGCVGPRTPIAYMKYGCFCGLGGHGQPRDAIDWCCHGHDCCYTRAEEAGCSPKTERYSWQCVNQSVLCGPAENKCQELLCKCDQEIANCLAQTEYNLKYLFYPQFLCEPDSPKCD
The experiment in a line: Inhibition of human group 10 sPLA2 at […] by fluorescence assay.

Test [2] has as its target T2, Phospholipase A2 group V (Homo sapiens) (UniProt P39877).
T2 sequence (whole entry): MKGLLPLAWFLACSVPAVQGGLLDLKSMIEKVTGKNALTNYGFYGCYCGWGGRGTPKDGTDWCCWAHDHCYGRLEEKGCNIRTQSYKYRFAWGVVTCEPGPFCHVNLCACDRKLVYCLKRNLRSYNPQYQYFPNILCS
The test can be described thus: Inhibition of human group 5 sPLA2 at […] by fluorescence assay.

For test [3], the target named is T3, Phospholipase A2, membrane associated (Homo sapiens, UniProt P14555).
T3 sequence (P14555 whole entry): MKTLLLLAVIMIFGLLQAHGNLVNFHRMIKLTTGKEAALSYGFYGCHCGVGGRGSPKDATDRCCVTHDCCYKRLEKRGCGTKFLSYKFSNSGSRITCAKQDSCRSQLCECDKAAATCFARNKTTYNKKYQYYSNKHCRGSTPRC
The test can be described thus: Inhibition of human group 2A sPLA2 by fluorescence assay. An outline of the steps: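 Continuous fluorimetric assay with recombinant human GIIA sPLA2 (6 ng/well) on pyrPG vesicles, pH 8.0 Tris buffer with Ca2+, KCl and BSA. Readout at ex 342/em 395 nm, initial slopes. […] Nonlinear variable-slope sigmoidal fit gives IC50; mean of duplicate or triplicate analyses with SD.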

Test [4] deals with T4, Phospholipase A2 group V (Mus musculus, UniProt P97391).
T4 sequence (P97391 whole entry): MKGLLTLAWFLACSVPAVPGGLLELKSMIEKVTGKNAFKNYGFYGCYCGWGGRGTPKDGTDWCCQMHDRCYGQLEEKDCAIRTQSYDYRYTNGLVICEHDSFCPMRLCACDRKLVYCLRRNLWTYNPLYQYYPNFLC
The experiment in a line: Inhibition of mouse group 5 sPLA2 by fluorescence assay.

Test [5] has as its target T5, Phospholipase A2, membrane associated (Mus musculus, UniProt P31482).
T5 sequence (P31482 whole entry): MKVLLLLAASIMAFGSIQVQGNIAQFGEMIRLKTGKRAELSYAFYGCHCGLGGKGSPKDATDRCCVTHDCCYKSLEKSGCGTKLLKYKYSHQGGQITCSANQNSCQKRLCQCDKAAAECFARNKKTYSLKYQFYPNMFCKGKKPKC
The test can be described thus: Inhibition of mouse group 2A sPLA2 by fluorescence assay.

The target in test [6] is T6, Phospholipase A2 group V (Homo sapiens, UniProt P39877).
T6 sequence (P39877 whole entry): T2 sequence (whole entry)
The experiment in a line: Inhibition of human group 5 sPLA2 by fluorescence assay. The method, boiled down:
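Recombinant human GV sPLA2 (12.5 ng/well) with pyrPG vesicle substrate in Tris-HCl pH 8.0, KCl, CaCl2 and BSA. Monitored by fluorescence (342/395 nm), using initial slopes. […] IC50 by variable-slope sigmoidal regression on log concentration; duplicate or triplicate runs, mean with SD.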

The target of test [7] is T7, Group 10 secretory phospholipase A2 (Mus musculus) (UniProt Q9QXX3).
T7 sequence (whole entry): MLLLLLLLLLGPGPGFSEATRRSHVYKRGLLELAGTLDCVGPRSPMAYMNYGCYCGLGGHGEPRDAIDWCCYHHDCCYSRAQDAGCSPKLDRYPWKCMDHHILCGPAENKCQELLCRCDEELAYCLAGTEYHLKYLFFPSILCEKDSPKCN
The test can be described thus: Inhibition of mouse group 10 sPLA2 by fluorescence assay. To be noted: concentration not given here. An outline of the steps:
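Mouse GX sPLA2, recombinant, 10.7 ng per well, in 50 mM Tris-HCl pH 8.0 with 50 mM KCl, 1 mM CaCl2 and BSA. Started with pyrPG vesicles and read at ex 342/em 395 nm. Percent inhibition from initial fluorescence slopes at five concentrations. IC50 from a variable-slope sigmoidal dose-response fit.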

The target in test [8] is T8, Phospholipase A2, membrane associated (Homo sapiens) (UniProt P14555).
T8 sequence (whole entry): T3 sequence (P14555 whole entry)
The experiment in a line: Inhibition of human group 2A sPLA2 at […] by fluorescence assay.

Test [9] has as its target T9, Group 10 secretory phospholipase A2 (Homo sapiens, UniProt O15496).
T9 sequence (O15496 whole entry): T1 sequence (whole entry)
The experiment in a line: Inhibition of human group 10 sPLA2 by fluorescence assay.

Bounds are passed on as bounds.

Usually inhibition stands for the drop in the measured response relative to a control, in per cent. Broadly, the IC50 is the point on the concentration scale where inhibition reaches its midpoint. A high value points to a need for much substance. Take `CCCCCCCCCCCCCCC(=O)C(=O)NCC(=O)O`: the inhibition turned out to be 23% in test [1] and 43% in test [2]. In addition, the IC50 in [3] was determined as 4200 nM.

With `CCCCCCCCCCCCCCC(=O)C(=O)N[C@@H](CC(C)C)C(=O)O`, the IC50 came out at 2600 nM on Phospholipase A2 group V [4], 180 nM in test [5], 440 nM at Phospholipase A2 group V [6] and 300 nM in [3]. Also, the inhibition in test [1] is 50%; in test [7] it was 58%.

`CCCCCCCCCCCCCCC(=O)C(=O)NCC(=O)OC`: the results for the inhibition in test [1], in test [2] and in test [8] were 22%, 9% and 3%, respectively.

Regarding `CCCCCCCCCCCCCCCC(=O)N[C@@H](CC(C)C)C(=O)O`, the IC50 (against Phospholipase A2 group V [6]; in test [3]) was more than 1660 nM throughout.

On to `CCCCCCCCCCCCCCC(=O)C(=O)N[C@H](CC(C)C)C(=O)O`, for which the half-maximal inhibitory concentration (IC50) at Phospholipase A2 group V [6] is 1500 nM; in test [3] it was 1750 nM; in [9], more than 1660 nM.

As to `CCCCCCCCCCCCCCC(=O)C(=O)NCCC(=O)O`, the inhibition worked out at 18% in test [1] and 47% in test [2]. This molecule also had an IC50 in test [3] of 5600 nM.

Regarding `CCCCCCCCCCCCCCC(=O)C(=O)N[C@@H](Cc1ccccc1)C(=O)O`, the IC50 (against Phospholipase A2 group V [6]; in test [3]; in [9]) was more than 1660 nM each time.

Regarding `CCCCCCCCCCCCCCC(=O)C(=O)NCCCCC(=O)O`, the inhibition is 7% in [1] and 49% in [2]. Further, 11700 nM corresponded to half-maximal inhibition in test [3] (IC50).
